High-throughput results from PubChem.
Hits are enriched below; roughly 5.1% of the tested compounds scored in any of these assays.
STAT3 act: STAT3 signaling activation. AID 871. U3A cells, IL-6 STAT3-luciferase reporter, luminescence; 100% = signal with IL-6 EC80 alone. activation (% of control), % at 5.6 µM. 190,000 tested, 0.91% active;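 active = activation above the screen-wide mean of compound activation plus 3 SD, cut at about 130% in these data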
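Assay system – human STAT1-deficient U3A cells with stable STAT3-luciferase reporter · Also added – IL-6 (33 ng/mL) · Schedule – compound 1 h, then IL-6 6 h at 37 °C · Technique – reporter luminescence signal · Evaluation – % activation versus median of IL-6-stimulated wells · Benchmarks – IL-6-only wells as 100% reference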
STAT1 blocker: inhibitors of IFN-gamma induced STAT1 signaling | NIH 3T3 STAT1-luciferase reporter, luminescence | inhibition, % at 5.5 µM | 200,000 tested, 0.35% active | AID 920;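 active = inhibition above a set limit, the mean inhibition across all tested compounds plus 3 SD, cut at about 34% in these data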
STAT3 inh-1: inhibitors of IL-6 induced STAT3 signaling; U3A cells, IL-6 STAT3-luciferase reporter, luminescence; host cell line lacks STAT1; inhibition, % at 5.5 µM; 190,000 tested, 0.89% active;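 active = inhibition above the mean inhibition across all screened compounds plus 3 SD, cut at about 44% in these data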
STAT1 act: increases IFN-gamma driven STAT1 reporter signal | 200,000 tested, 2.6% active | NIH 3T3 STAT1-luciferase reporter, luminescence; 100% = IFN-gamma alone, no compound | activation (% of control), % at 5.5 µM | AID 932;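 active = activation above the screen-wide mean activation plus 3 SD, cut at about 130% in these data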
APP 5'UTR act: APP 5'UTR luciferase reporter activation; activation, % at 2 µM; 190,000 tested, 1% active; AID 1276; SH-SY5Y APP 5'UTR luciferase reporter, luminescence; zero percent = DMSO vehicle wells;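 active = activation above a set limit, based on mean plus 3 SD of controls, cut at about 140% in these data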
NF-kB expr up: NF-kB expression increase, human neuronal cells. 190,000 tested, 1.6% active. fold change at 12.5 µM. NF-kB reporter expression; active compounds read high; in the data active = fold change above about 3.3
STAT3 inh-2: confirmation of STAT3 signaling inhibitors; shares compounds with STAT3 inh-1; 1,200 tested, 45% active; U3A cells, IL-6 STAT3 luciferase reporter, luminescence; cell line lacks STAT1; inhibition, % at 5.7 µM; AID 1265;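 active = inhibition above the hit cutoff computed for the primary STAT3 screen, cut at about 44% in these data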
NFkB inh STAT3ct: NF-kappaB inhibition in STAT3 inhibitor counter-screen | 1,200 tested, 36% active | shares compounds with STAT3 inh-1 | HEK293T NF-kB luciferase reporter, TNF-alpha induced | inhibition, % at 5.7 µM;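 active = inhibition above the mean of solvent-only control wells plus 3 SD, cutoff set per campaign, cut at about 13% in these data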
STAT1 inh STAT3c: counter-screen for STAT3 inhibitors: STAT1 inhibition. 1,200 tested, 27% active. AID 1317. inhibition, % at 5.7 µM. NIH 3T3 STAT1-luciferase reporter, IFN-gamma induced, luminescence. shares compounds with STAT3 inh-1;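 active = inhibition above the mean plus 3 SD of solvent-only control wells, limit set per screening run, cut at about 16% in these data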
Numbers stand for hits; – = inactive; · = no result given.

SMILES	STAT3 act	STAT1 blocker	STAT3 inh-1	STAT1 act	APP 5'UTR act	NF-kB expr up	STAT3 inh-2	NFkB inh STAT3ct	STAT1 inh STAT3c
Cc1ccc(CC(=O)Nc2ccncc2)cc1	–	–	46	–	–	–	52	–	24
CCN=C1NN=C(c2cc(C)n(CCc3ccccc3)c2C)CS1	–	–	–	–	–	–	·	·	·
O=C(CSC1=Nc2ccccc2C2=NC(Cc3c[nH]c4ccccc34)C(=O)N12)NC1CCCCC1 (stereo not drawn)	–	–	–	–	–	–	·	·	·
CCOc1ccc2nc3sc(C(=O)N4CCOCC4)c(N)c3cc2c1	–	–	56.3	–	219.7	–	–	–	–
COc1cc(/C=N/Nc2ccc(C(F)(F)F)cn2)cc(OC)c1O	–	–	48	–	–	–	–	–	–
O=C(Nc1nc2ccccc2[nH]1)c1ccc(F)c(S(=O)(=O)N2CCOCC2)c1	–	–	–	–	–	–	·	·	·
O=C(Nc1ccc(Oc2ccccc2)cc1)c1cnc2n(c1=O)CCS2	–	–	77.6	–	–	–	72.7	–	–
Cc1cc(Cl)c(S(=O)(=O)N2CCCCCC2)cc1OCC(=O)NC1CCCCC1	–	–	82	–	–	–	83	31	16
Cc1ccccc1N/C=C/C(=C(C#N)C#N)N(C)C	–	–	–	–	–	–	·	·	·
O=C(c1cc(-c2ccc(Cl)cc2Cl)on1)N1CCOCC1	–	–	50	–	196	–	–	–	–
COC(=O)c1sccc1N/N=C/c1cccc(OC)c1O	–	–	60	–	180	3.6	–	–	–
CCC(C)C(NC(N)=O)C(=O)Nc1ccc(C(=O)OC)cc1 (stereo not drawn)	–	–	–	–	–	–	·	·	·
Cc1cc(SCC(=O)c2cccs2)nc2ccccc12	–	–	–	–	–	–	·	·	·
COc1ccc(N(C(=O)CCl)C(C(=O)NCCc2ccccc2)c2cccs2)cc1Cl (stereo not drawn)	–	–	91	–	–	–	104	–	20
Cc1ccc(C(=O)/C=C/c2ccc3c(c2)OCO3)o1	–	–	–	–	–	–	·	·	·
Fc1ccc(/C=C2\CCCC3=C2Nc2ncnn2C3c2ccc(F)cc2)cc1 (stereo not drawn)	–	–	45	–	–	–	–	–	19
Cc1ccc(NC(=O)c2ccc(CN3CCc4ccccc4C3)cc2)cc1	–	–	71	–	–	–	67	18	–
COc1ccc(NC(=O)/C=C/c2ccco2)cn1	–	–	–	–	–	–	·	·	·
CN(C)C(=O)CCSc1nnc(-c2ccco2)o1	–	–	–	–	–	–	·	·	·
CN(C)c1ccc(/C=c2\sc3n(c2=O)CCCN=3)cc1	–	–	64	150	142	5.7	–	–	–
O=C1C(=O)N(CC2CCCO2)C(c2ccco2)/C1=C(/O)c1ccc(F)cc1 (stereo not drawn)	–	–	–	–	–	–	·	·	·
O=C(/C=C/c1ccccc1Cl)Nc1ccc2c(c1)C(=O)NC2=O	–	–	–	–	–	–	·	·	·
Cc1cccc2cc(-c3ccccc3)c(-c3ccccc3)c[n+]12	–	–	45.7	–	–	–	–	–	–
COc1cccc(C(=O)Nc2ccc(NC(=O)C(C)(C)C)cn2)c1	–	–	58	–	138	–	–	–	–
COc1ccc(-c2nsc3c(N4CCCCC4)ncnc23)cc1	–	–	102	–	–	–	75	60	–
Cc1nc(NC(C)c2ccccc2)c2oc3ccccc3c2n1 (stereo not drawn)	–	–	46	–	–	–	–	–	–
COc1cccc(/C=N/N=C(\N)c2nonc2N)c1O	–	–	–	–	–	–	·	·	·
Cc1cc(NC(=O)CSc2nc3ccc(Cl)cc3[nH]2)no1	–	–	–	–	–	–	·	·	·
COc1ccc(S(=O)(=O)N2CCOCC2)cc1NC(=O)CSc1nnc2ccccn12	–	–	–	–	–	–	·	·	·
